Test results taken from ChEMBL document CHEMBL1125562, “Antimitotic agents: ring analogues and derivatives of ethyl [(S)-5-amino-1,2-dihydro-2-methyl-3-phenylpyrido[3,4-b]pyrazin-7-yl]carbamate” (J Med Chem, 1992).

How the values were obtained:
[1] = test system: Mus musculus; assay: Compound was evaluated in vivo for antileukemic activity by calculating Percent increase in life span at dose of 30 mg/kg; format: functional
Outline: (§1)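 NCI protocols. CD2F1 mice were implanted ip with 10⁶ lymphocytic leukemia P388 cells 24 h before treatment. Drug was given ip daily on days 1–5, or as a single day-1 dose where footnoted. The read-out was percent increase in lifespan.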

[2] = test system: L1210; assay: Concentration that causes a mitotic index (number of cells in mitosis divided by total cells) of 0.5 for cultured lymphoid leukemia L1210 cells during an exposure period of 12 h; format: functional, Mus musculus
Outline: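 Mouse lymphoid leukemia L1210 cells in culture, exposed to agent for 12 h. Mitotic index is cells in mitosis over total cells. Value is the nanomolar concentration giving an index of 0.5.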

[3] = test system: L1210; assay: Concentration that inhibits proliferation of cultured lymphoid leukemia L1210 cells to 50% control growth during 48 h; format: functional, cell-based; details: Mus musculus, L1210, 48 h
Outline: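 L1210 lymphoid leukemia cells in culture, exposed to agent for 48 h. Proliferation is measured against untreated control growth. Value is the nanomolar concentration holding growth to 50% of control.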

[4] = test system: Mus musculus; assay: Compound was evaluated in vivo for antileukemic activity by calculating Percent increase in life span at dose of 75 mg/kg; format: functional; outline: as §1
[5] = test system: Mus musculus; assay: Compound was evaluated in vivo for antileukemic activity by calculating Percent increase in life span at dose of 24 mg/kg; format: functional; outline: as §1
[6] = test system: Mus musculus; assay: Compound was evaluated in vivo for antileukemic activity by calculating Percent increase in life span at dose of 8 mg/kg; format: functional; outline: as §1
[7] = test system: Mus musculus; assay: Compound was evaluated in vivo for antileukemic activity by calculating Percent increase in life span at dose of 200 mg/kg; format: functional; outline: as §1
[8] = test system: Mus musculus; assay: Compound was evaluated in vivo for antileukemic activity by calculating Percent increase in life span at dose of 70 mg/kg; format: functional; outline: as §1
[9] = test system: Mus musculus; assay: Compound was evaluated in vivo for antileukemic activity by calculating Percent increase in life span at dose of 1 mg/kg; format: functional; outline: as §1
[10] = test system: Mus musculus; assay: Compound was evaluated in vivo for antileukemic activity by calculating Percent increase in life span at dose of 0.5 mg/kg; format: functional; outline: as §1
[11] = test system: Mus musculus; assay: Compound was evaluated in vivo for antileukemic activity by calculating Percent increase in life span at dose of 2 mg/kg; format: functional; outline: as §1

| SMILES | MI0.5 [2] [nM] | IC50 [3] [nM] | also measured |
| --- | --- | --- | --- |
| CCOC(=O)Nc1cc2c(c(N)n1)N=C(c1ccccc1)[C@@H](C)N2 | 27 | – | ILS at 30 mg/kg [1]: 88% |
| CCOC(=O)Nc1cc2c(c(O)n1)N=C(c1ccccc1)C(C)N2 (stereo not given) | 1800 | 4400 | – |
| CCOC(=O)Nc1cc(N)c2c(n1)NC(C)C(c1ccccc1)=N2 (stereo not given) | 6700 | 3900 | ILS at 75 mg/kg [4]: 0% |
| CCOC(=O)Nc1cc2c(cn1)N=C(c1ccccc1)C(C)N2 (stereo not given) | 21 | 17 | ILS at 24 mg/kg [5]: 90% |
| CCOC(=O)Nc1cc2c(c(N)n1)N=C(c1ccccc1)CCN2 | – | 3.7 | ILS at 8 mg/kg [6]: 35% |
| COC(=O)Nc1nc(N)c2c(n1)NC(C)C(c1ccccc1)=N2 (stereo not given) | 3000 | 1700 | ILS at 200 mg/kg [7]: 0% |
| CCOC(=O)Nc1cc2c(cn1)NC(c1ccccc1)C(C)N2 (stereo not given) | 161 | 81 | ILS at 70 mg/kg [8]: 65% |
| CCOC(=O)Nc1cc2c(c(N)n1)N=C(c1ccccc1)C(C)N2 (racemic) | 0.58 | – | ILS at 1 mg/kg [9]: 71% |
| COc1cc2c(c(OC)c1OC)-c1ccc(OC)c(=O)cc1[C@@H](NC(C)=O)CC2 [COLCHICINE] | 21 | – | – |
| CCOC(=O)Nc1cc2c(c(N)n1)N=C(c1ccccc1)[C@H](C)N2 [MIVOBULIN] | 0.14 | – | ILS at 0.5 mg/kg [10]: 64% |
| CC[C@]1(O)C[C@H]2CN(CCc3c([nH]c4ccccc34)[C@@](C(=O)OC)(c3cc4c(cc3OC)N(C=O)[C@H]3[C@@](O)(C(=O)OC)[C@H](OC(C)=O)[C@]5(CC)C=CCN6CC[C@]43[C@@H]65)C2)C1 [VINCRISTINE] | 11 | – | ILS at 2 mg/kg [11]: 85% |
